Data set [1] is described as follows: AUC (0 to 24 hrs) in Sprague-Dawley rat at 3 mg/kg, po measured after 24 hrs by LC-MS/MS analysis. Set-up: route oral, time 24 hrs, dose 3 mg/kg. Type of data set: ADME, organism-based. As to conditions: in vivo. In outline:
(§1)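 Male SD rats (eight weeks old at purchase) dosed orally at 3 mg/kg. Plasma profile followed over 0–24 h to derive AUC0–24h, Cmax, CL and T1/2. Values are mean SD of four rats.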

Data set [2] in a line: Clearance in Sprague-Dawley rat at 3 mg/kg, po measured for 24 hrs by LC-MS/MS analysis. Type of data set: ADME, organism-based. As to conditions: in vivo. Put shortly: as §1
A short description of data set [3]: Cmax in Sprague-Dawley rat at 3 mg/kg, po measured for 24 hrs by LC-MS/MS analysis. Set-up: route oral, dose 3 mg/kg, time 24 hrs. Type of data set: ADME, organism-based. The following applies: in vivo. In outline: as §1
Data set [4] is described as follows: Toxicity in ob/ob mouse assessed as weight gain at 20 mg/kg, po administered once daily for 30 days and measured every 5 days. Type of data set: organism-based. The following applies: in vivo, 720 h, time 30 day. In outline: (§2)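 Food and water intake measured daily and body weight every 5 days. n = 6, mean SD; Student's t-test vs vehicle, with one-way ANOVA/Tukey.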

Data set [5] can be described thus: Half-life in Sprague-Dawley rat at 3 mg/kg, po measured for 24 hrs by LC-MS/MS analysis. Type of data set: ADME, organism-based. The following applies: in vivo. Put shortly:
as §1

The species entered for data set [6] is Mus musculus. The following applies: dose 10.0 mg/kg, time 30.0 day.
For data set [7], the species on record is Mus musculus. As to conditions: dose 10.0 mg/kg, time 30.0 day. The source holds these as a separate data set.
The nature of data set [8]: Toxicity in ob/ob mouse assessed as weight gain at 10 mg/kg, po administered once daily for 30 days and measured every 5 days. Type of data set: organism-based. As to conditions: in vivo, 720 h, time 30 day. In outline:
as §2

Data set [9] is filed under the species Mus musculus. The following applies: dose 10.0 mg/kg, time 30.0 day. The source holds these as a separate data set.
The species named for data set [10] is Mus musculus. As to conditions: dose 10.0 mg/kg, time 30.0 day. The source holds these as a separate data set.
For data set [11], the species on record is Mus musculus. As to conditions: dose 10.0 mg/kg, time 30.0 day. The source holds these as a separate data set.
Data set [12] can be described thus: Induction of hepatic steatosis in ob/ob mouse at 10 mg/kg, po administered once daily for 30 days by hematoxylin-eosin staining based histopathological analysis. Type of data set: organism-based. The following applies: in vivo, 720 h, time 30 day. In outline: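 Liver sections were stained with hematoxylin-eosin and viewed at 400× for steatosis and ballooning, with normal controls included.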

The species entered for data set [13] is Mus musculus. The following applies: dose 10.0 mg/kg, time 30.0 day. The source holds these as a separate data set.
Data set [14] concerns the target T1, Peroxisome proliferator-activated receptor alpha (Homo sapiens, UniProt Q07869).
T1 sequence (Q07869 whole entry): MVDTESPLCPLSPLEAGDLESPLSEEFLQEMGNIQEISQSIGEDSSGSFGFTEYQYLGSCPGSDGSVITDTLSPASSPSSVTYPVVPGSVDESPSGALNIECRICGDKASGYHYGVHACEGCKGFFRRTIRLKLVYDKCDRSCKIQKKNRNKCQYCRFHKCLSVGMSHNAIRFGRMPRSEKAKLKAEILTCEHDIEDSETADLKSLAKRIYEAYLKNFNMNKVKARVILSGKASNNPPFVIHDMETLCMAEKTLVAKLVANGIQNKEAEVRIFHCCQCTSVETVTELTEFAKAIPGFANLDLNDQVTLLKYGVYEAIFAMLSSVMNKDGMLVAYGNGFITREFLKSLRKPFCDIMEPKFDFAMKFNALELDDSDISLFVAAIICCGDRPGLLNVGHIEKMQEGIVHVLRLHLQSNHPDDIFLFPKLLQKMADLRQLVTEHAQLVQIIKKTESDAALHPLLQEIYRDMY
As to the kind of experiment: Agonist activity at human PPARalpha transfected in human HepG2 cells incubated for 18 hrs by Renilla/Firefly dual-luciferase reporter assay. Type of data set: cell-based. A general note: A reporter such as luciferase makes a cellular process visible.

Data set [15] has as its target T2, Peroxisome proliferator-activated receptor delta (Homo sapiens, UniProt Q03181).
T2 sequence (Q03181 whole entry): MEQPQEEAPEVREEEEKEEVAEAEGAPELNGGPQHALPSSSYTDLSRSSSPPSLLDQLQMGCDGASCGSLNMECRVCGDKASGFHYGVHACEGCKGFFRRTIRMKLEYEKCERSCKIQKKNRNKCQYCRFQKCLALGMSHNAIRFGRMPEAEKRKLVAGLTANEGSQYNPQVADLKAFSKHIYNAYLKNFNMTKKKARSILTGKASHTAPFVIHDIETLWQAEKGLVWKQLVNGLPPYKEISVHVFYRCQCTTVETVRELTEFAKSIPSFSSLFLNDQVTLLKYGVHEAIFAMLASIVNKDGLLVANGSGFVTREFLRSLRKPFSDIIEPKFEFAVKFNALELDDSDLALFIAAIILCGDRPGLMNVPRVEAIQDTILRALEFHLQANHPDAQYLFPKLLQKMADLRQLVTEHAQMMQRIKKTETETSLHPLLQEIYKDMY
As to the kind of experiment: Agonist activity at human PPARdelta transfected in human HEK293 cells incubated for 18 hrs by Renilla/Firefly dual-luciferase reporter assay. Type of data set: cell-based.

The target in data set [16] is T3, Peroxisome proliferator-activated receptor gamma (Homo sapiens, UniProt P37231).
T3 sequence (P37231 whole entry): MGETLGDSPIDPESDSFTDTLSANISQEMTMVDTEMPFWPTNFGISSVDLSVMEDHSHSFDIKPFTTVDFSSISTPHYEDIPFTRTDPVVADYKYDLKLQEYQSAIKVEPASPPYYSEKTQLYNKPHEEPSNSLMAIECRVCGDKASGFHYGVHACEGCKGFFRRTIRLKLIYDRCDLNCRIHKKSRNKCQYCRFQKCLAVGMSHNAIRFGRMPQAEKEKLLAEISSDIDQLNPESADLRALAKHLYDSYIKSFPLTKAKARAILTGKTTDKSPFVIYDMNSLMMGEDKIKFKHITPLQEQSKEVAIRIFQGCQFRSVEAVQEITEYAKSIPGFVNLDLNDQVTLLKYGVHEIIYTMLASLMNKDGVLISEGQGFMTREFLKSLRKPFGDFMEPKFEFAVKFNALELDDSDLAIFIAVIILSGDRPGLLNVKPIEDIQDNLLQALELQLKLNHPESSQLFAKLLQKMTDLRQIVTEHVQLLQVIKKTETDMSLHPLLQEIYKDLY
Put plainly: Agonist activity at human PPARgamma transfected in human HEK293 cells incubated for 18 hrs by Renilla/Firefly dual-luciferase reporter assay. Type of data set: cell-based.

As a reminder, the AUC(0-t) is exposure summed from dosing to a finite time, without extrapolation to infinity. By CL/F is commonly meant clearance divided by bioavailability, as obtained after extravascular dosing. As usually defined, the Cmax is the highest concentration seen after dosing. The term half-life denotes how long it takes for the measured level to halve. One may read the pEC50 as the negative decadic logarithm of the EC50, by convention in mol/L.

pEC50: −log10 of the molar value. Calls of active or inactive are those of the source. The calls are words filed in the database; no cut-off is given here.

In turn, `Cc1cc(/C=C2\Oc3cc(OCC4CC4)ccc3C2=O)cc(C)c1OC(C)(C)C(=O)O` displayed an AUC(0-t) at 24 h in data set [1] of 51.1 µg·h/mL. In data set [2], the CL/F is 0.021 L/h/kg. Besides, in [3], the Cmax came out at 8.67 µg/mL. In addition, in [4], the Activity result is “Non-Toxic”. In data set [5], this compound had a half-life of 3.85 h.
On to `CN(CCOc1ccc(CC2SC(=O)NC2=O)cc1)c1ccccn1` (stereo not given) [ROSIGLITAZONE], for which the inhibition result in the data set listed under Mus musculus [6], in the data set filed under Mus musculus [7], in the data set filed under Mus musculus [9], in the data set filed under Mus musculus [10], in the data set listed under Mus musculus [11] and in the data set filed under Mus musculus [13] was “inactive” in each case. Besides, the Activity entry in [8] and in data set [12] was “Toxic” throughout.
In data set [14], `COc1ccc2c(c1)O/C(=C\c1cc(C)c(OC(C)(C)C(=O)O)c(C)c1)C2=O` showed a pEC50 of 5.43.
The same measure, in the same setting: for `CCOc1ccc2c(c1)O/C(=C\c1cc(C)c(OCC(=O)O)c(C)c1)C2=O` the value was less than 5.00; for `CCCOc1ccc2c(c1)O/C(=C\c1cc(C)c(OC(C)(C)C(=O)O)c(C)c1)C2=O`, 5.16.
`COc1ccc2c(c1)O/C(=C\c1cc(C)c(OCC(=O)O)c(C)c1)C2=O`: the pEC50 was less than 5.00 in data set [14] and 5.49 in [15].
In data set [14], `Cc1cc(/C=C2\Oc3cc(OCCC(C)C)ccc3C2=O)cc(C)c1OC(C)(C)C(=O)O` had a pEC50 of 5.11.
Same read-out and setting: for `CCCOc1ccc2c(c1)O/C(=C\c1cc(C)c(OCC(=O)O)c(C)c1)C2=O` the value was less than 5.00; for `Cc1cc(/C=C2\Oc3cc(OCC(C)C)ccc3C2=O)cc(C)c1OCC(=O)O`, less than 5.00.
`CSc1ccc(C(=O)/C=C/c2cc(C)c(OC(C)(C)C(=O)O)c(C)c2)cc1` [ELAFIBRANOR]: the pEC50 in [14] is 6.43; in data set [16] it was 5.40.
Take `Cc1cc(/C=C2\Oc3cc(OCC4CC4)ccc3C2=O)cc(C)c1OCC(=O)O`: the pEC50 in data set [14] was less than 5.00.
Still for that read-out and setting: for `CCOc1ccc2c(c1)O/C(=C\c1cc(C)c(OC(C)(C)C(=O)O)c(C)c1)C2=O` the value was 5.33.

The values are drawn from ChEMBL document CHEMBL4831519, “Discovery of the first-in-class dual PPARδ/γ partial agonist for the treatment of metabolic syndrome” (Eur J Med Chem, 2021).
